Reduction, MED and therapeutic safety margin (minimum lethal dose / MED) data for one compound are collected here from ChEMBL document CHEMBL1122607, “Heterocyclic analogues of chlorcyclizine with potent hypolipidemic activity” (J Med Chem, 1984).

For series [1], the system named is Rattus norvegicus. Description: Hypolipidemic activity was measured as reduction in rat serum cholesterol after oral administration in male Wistar rats at 5 mg / (kg day). The class given is functional. In outline:
(§1)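 Cholesterol-fed rats given the test compound orally by gavage on the last 3 days, with controls receiving vehicle (0.5% tragacanth mucilage). After overnight starvation, rats were killed under CO2 3 h after the last dose and bled by cardiac puncture. Serum cholesterol and triglyceride were measured by autoanalyzer and expressed as percentage reduction from control levels, with Student's t test.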

In series [2] the test system is Rattus norvegicus. Description: Hypolipidemic activity was measured as reduction in rat serum cholesterol after oral administration in male Wistar rats at 10 mg / (kg day). The class given is functional. In outline:
as §1

Series [3] deals with Rattus norvegicus. Description: Hypolipidemic activity was measured as reduction in rat serum triglyceride after oral administration in male Wistar rats at 5 mg / (kg day). The class given is functional. In outline: as §1
Series [4] has as its system Rattus norvegicus. Description: Hypolipidemic activity was measured as reduction in rat serum triglyceride after oral administration in male Wistar rats at 100 mg / (kg day). The class given is functional. In outline:
as §1

The test system of series [5] is Rattus norvegicus. Description: Hypolipidemic activity was measured as reduction in rat serum triglyceride after oral administration in male Wistar rats at 2.5 mg / (kg day). The class given is functional. In outline:
as §1

Series [6] deals with Rattus norvegicus. Description: Hypolipidemic activity was measured as reduction in rat serum cholesterol after oral administration in male Wistar rats at 50 mg / (kg day). It counts as functional. In outline: as §1
Series [7] deals with Rattus norvegicus. Description: Minimum effective dose (MED) is the dose (mg/kg)that cause significant reduction in serum cholesterol of 30% compared to concurrent controls. It counts as functional. On the set-up: unit: mg/kg. In a few lines:
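MED was calculated from the log dose/response curve as the dose giving a statistically significant 30% fall in serum cholesterol versus concurrent controls. Measured in the 3-day oral cholesterol-fed rat screen, or in a 2-week test: groups of eight young male Wistar rats on cholesterol/cholic acid-supplemented or normal diet, dosed orally by gavage daily for 14 days, vehicle 0.5% tragacanth mucilage.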

For series [8], the system named is Rattus norvegicus. Description: Hypolipidemic activity was measured as reduction in rat serum cholesterol after oral administration in male Wistar rats at 2.5 mg / (kg day). The class given is functional. In a few lines:
as §1

Series [9] deals with Rattus norvegicus. Description: Hypolipidemic activity was measured as reduction in rat serum triglyceride after oral administration in male Wistar rats at 50 mg / (kg day). The class given is functional. In a few lines:
as §1

Series [10] can be described thus: The therapeutic safety margin (TSM) is the ratio of the minimum lethal dose (mg/kg)to the MED. The following applies: in vivo. It counts as ADME, organism-based. In a few lines: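 Young male Wistar rats, eight per group, on cholesterol/cholic acid-supplemented or normal diet; graded oral gavage doses daily for 14 days; vehicle controls (0.5% tragacanth mucilage). Mortalities recorded to give the minimum lethal daily dose. After overnight fasting, serum cholesterol assayed by autoanalyzer. MED is the dose giving a significant (t test) 30% cholesterol fall, from the log dose/response curve. TSM = minimum lethal dose/MED.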

The subject of series [11] is Rattus norvegicus. Description: Hypolipidemic activity was measured as reduction in rat serum triglyceride after oral administration in male Wistar rats at 10 mg / (kg day). It counts as functional. In a few lines:
as §1

For series [12], the system named is Rattus norvegicus. Description: Hypolipidemic activity was measured as reduction in rat serum cholesterol after oral administration in male Wistar rats at 100 mg/(kg day). The class given is functional. In outline: as §1

As to `CC(C)c1ccc(C(c2ccns2)N2CCN(C)CC2)cc1` (configuration not stated), the Reduction in series [1] is 39%; in [2], 57%; in [3], 29%; in series [4], 81%; in series [5], 15%; in series [6], 82%. The Reduction was 26% in series [8], 67% in series [9], 63% in [11] and 86% in series [12]. For the same compound, in series [7], the MED amounted to 6. Also, the therapeutic safety margin (minimum lethal dose / MED) in [10] came to 14.
